In brackets after ≈: the same amount, converted by molar mass.
Experiments:
Format in all cases: functional
Burkholderia cenocepacia [1] = assay: Antimicrobial activity against Burkholderia cenocepacia 09-54 expressing beta-lactamase PenB2
Method in brief: (§1)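 MICs measured by broth microdilution and by Etest on clinical B. cenocepacia isolates grown for 18 h in Trypticase soy broth (30°C and 37°C). Susceptibility was read against CLSI guidelines.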

Burkholderia cenocepacia [2] = assay: Antimicrobial activity against Burkholderia cenocepacia 212 expressing beta-lactamase PenB3; method in brief: as §1
Burkholderia cenocepacia [3] = assay: Antimicrobial activity against Burkholderia cenocepacia 07-34 expressing beta-lactamase PenB1; method in brief: as §1
Burkholderia cenocepacia [4] = assay: Antimicrobial activity against Burkholderia cenocepacia 5007902 expressing beta-lactamase PenB4; method in brief: as §1
Escherichia coli [5] = assay: Antimicrobial activity against Escherichia coli TOP10 harboring beta-lactamase PenB1 in presence of 4 ug/ml beta-lactamase inhibitor clavulanic acid
Method in brief: (§2)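 E. coli TOP10 host, either plain or carrying the pBK-CMV clone pBcSau13 with the B. cenocepacia 212 insert. MICs by broth microdilution and Etest, read against CLSI guidelines.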

Escherichia coli [6] = assay: Antimicrobial activity against Escherichia coli TOP10
Method in brief: (§3)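 MICs by broth microdilution and Etest, interpreted per CLSI guidelines. Strains tested were host E. coli TOP10, and TOP10 carrying pBcSau13 (pBK-CMV vector, kanamycin-resistant) holding a Sau3AI fragment of B. cenocepacia 212 DNA that encodes PenB1.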

Burkholderia cenocepacia [7] = assay: Antimicrobial activity against Burkholderia cenocepacia 07-34 expressing beta-lactamase PenB1 in presence of 4 ug/ml beta-lactamase inhibitor clavulanic acid
Method in brief: (§4)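 Cultured in Trypticase soy broth at 30°C and 37°C for 18 h. MICs by broth microdilution and Etest, read against CLSI guidelines.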

Burkholderia cenocepacia [8] = assay: Antimicrobial activity against Burkholderia cenocepacia 5007902 expressing beta-lactamase PenB4 in presence of 4 ug/ml beta-lactamase inhibitor clavulanic acid; method in brief: as §4
Escherichia coli [9] = assay: Antimicrobial activity against Escherichia coli TOP10 in presence of 4 ug/ml beta-lactamase inhibitor clavulanic acid; method in brief: as §2
Burkholderia cenocepacia [10] = assay: Antimicrobial activity against Burkholderia cenocepacia 212 expressing beta-lactamase PenB3 in presence of 4 ug/ml beta-lactamase inhibitor clavulanic acid; method in brief: as §4
Burkholderia cenocepacia [11] = assay: Antimicrobial activity against Burkholderia cenocepacia 09-54 expressing beta-lactamase PenB2 in presence of 4 ug/ml beta-lactamase inhibitor clavulanic acid; method in brief: as §4
Escherichia coli [12] = assay: Antimicrobial activity against Escherichia coli TOP10 harboring beta-lactamase PenB1; method in brief: as §3

## CO/N=C(\C(=O)N[C@@H]1C(=O)N2C(C(=O)[O-])=C(C[N+]3(C)CCCC3)CS[C@H]12)c1csc(N)n1
Burkholderia cenocepacia [1]
  MIC: 64 µg/mL (≈ 133 µM)
Burkholderia cenocepacia [2]
  MIC: 64 µg/mL (≈ 133 µM)
Burkholderia cenocepacia [3]
  MIC: 32 µg/mL (≈ 66.6 µM)
Burkholderia cenocepacia [4]
  MIC: 1 µg/mL (≈ 2.08 µM)

## CC1(C)S[C@@H]2[C@H](NC(=O)[C@H](N)c3ccc(O)cc3)C(=O)N2[C@H]1C(=O)O [AMOXICILLIN]
Burkholderia cenocepacia [1]
  MIC: 512 µg/mL (≈ 1400 µM)
Escherichia coli [5]
  MIC: 16 µg/mL
Escherichia coli [6]
  MIC: 4 µg/mL (≈ 10.9 µM)
Burkholderia cenocepacia [2]
  MIC: 512 µg/mL (≈ 1400 µM)
Burkholderia cenocepacia [7]
  MIC: 512 µg/mL
Burkholderia cenocepacia [8]
  MIC: 512 µg/mL
Escherichia coli [9]
  MIC: 4 µg/mL
Burkholderia cenocepacia [10]
  MIC: 512 µg/mL
Burkholderia cenocepacia [3]
  MIC: 512 µg/mL (≈ 1400 µM)
Burkholderia cenocepacia [4]
  MIC: 512 µg/mL (≈ 1400 µM)
Burkholderia cenocepacia [11]
  MIC: 512 µg/mL
Escherichia coli [12]
  MIC: 512 µg/mL (≈ 1400 µM)

## C[C@H]1[C@H](NC(=O)/C(=N\OC(C)(C)C(=O)O)c2csc(N)n2)C(=O)N1S(=O)(=O)O [AZTREONAM]
Burkholderia cenocepacia [1]
  MIC: 512 µg/mL (≈ 1180 µM)
Burkholderia cenocepacia [2]
  MIC: 512 µg/mL (≈ 1180 µM)
Burkholderia cenocepacia [3]
  MIC: 4 µg/mL (≈ 9.19 µM)
Burkholderia cenocepacia [4]
  MIC: 16 µg/mL (≈ 36.7 µM)
Escherichia coli [12]
  MIC: 0.5 µg/mL (≈ 1.15 µM)

## CO/N=C(\C(=O)N[C@@H]1C(=O)N2C(C(=O)O)=C(COC(C)=O)CS[C@H]12)c1csc(N)n1 [CEFOTAXIME]
Burkholderia cenocepacia [1]
  MIC: 512 µg/mL (≈ 1120 µM)
Escherichia coli [6]
  MIC: 0.06 µg/mL (≈ 0.132 µM)
Burkholderia cenocepacia [2]
  MIC: 512 µg/mL (≈ 1120 µM)
Burkholderia cenocepacia [3]
  MIC: 1 µg/mL (≈ 2.2 µM)
Burkholderia cenocepacia [4]
  MIC: 4 µg/mL (≈ 8.78 µM)
Escherichia coli [12]
  MIC: 0.25 µg/mL (≈ 0.549 µM)

## CO[C@@]1(NC(=O)Cc2cccs2)C(=O)N2C(C(=O)O)=C(COC(N)=O)CS[C@@H]21 [CEFOXITIN]
Burkholderia cenocepacia [1]
  MIC: 512 µg/mL (≈ 1200 µM)
Escherichia coli [6]
  MIC: 8 µg/mL (≈ 18.7 µM)
Burkholderia cenocepacia [2]
  MIC: 512 µg/mL (≈ 1200 µM)
Burkholderia cenocepacia [3]
  MIC: 512 µg/mL (≈ 1200 µM)
Burkholderia cenocepacia [4]
  MIC: 512 µg/mL (≈ 1200 µM)
Escherichia coli [12]
  MIC: 8 µg/mL (≈ 18.7 µM)
